Data published in paper PMC7933111 (ACS chemical neuroscience, 2021).
Like-named read-outs stand apart in the source and are kept apart here.

Legend:
[1] = tested on: C57BL/6 wild-type mice; test: Head-twitch response; type: in vivo, mouse; details: for effect of antagonist pretreatment on HTR in mice administered 1-NP or 2-NP: 5-HT1AR antagonist WAY100635 or 5-HT2CR antagonist SB-242084 pretreatment; for HTR counts vs vehicle: 5 mg/kg, first 30 min postinjection, wild-type
[2] = target: T1, 5-HT2AR (Homo sapiens, UniProt P28223); type: binding
[3] = tested on: 5-HT2A-KO mice; test: Head-twitch response; type: in vivo, mouse; details: 5 mg/kg, first 30 min postinjection
In short: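 Adult (8–16 weeks) male 5-HT2A-KO mice rederived from 129sv (F5), from the authors' colony. After 30 min of chamber habituation for baseline, mice were dosed and followed 90 min by magnetometer. HTR counts were automated with minor visual checking and summed over the first 30 min post-injection, then compared with vehicle by one-way ANOVA with Bonferroni post hoc; n = 5–12.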

[4] = target: T1, 5-HT2AR; test: Intracellular Ca2+ mobilization; type: cell-based; details: for Emax: HEK293, read-out: Emax (Ca2+ mobilization)
[5] = tested on: rats trained to distinguish DOM from vehicle; details: cited from earlier work
[6] = tested on: mice; test: GI effect of 5-HTP in mice; type: in vivo, mouse; details: i.p., data not shown
[7] = tested on: 5-HT2AR; test: IP1 accumulation in vivo; set-up: species or system mouse
In short: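 Male C57BL/6 mice, 10 weeks old, received LiCl 200 mg/kg and returned home 30 min before treatment; co-administered antagonist was given in the same solution. Mice were decapitated 60 min later, and frontal cortex and posterior cerebellum were frozen at −80 °C. Tissue was bead-lysed at 4 °C in kit buffer with 50 mM LiCl and centrifuged at 17 000g. HTRF was read in duplicate; inverted 615/665 ratio, cortex/cerebellum fold-change; n = 3/group.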

[8] = tested on: mice; test: Quantification of feces; type: in vivo, mouse
In short: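 Mice habituated to the monitoring chambers and to i.p. injections were acclimated 30 min, then injected i.p. with drug(s) or saline vehicle at 10 μL/g. Feces were counted over the first 30 min; pellets present before or immediately after injection were excluded. n = 9; two-way ANOVA with Bonferroni post hoc.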

[9] = target: 5-HT2AR; test: [3H]ketanserin binding displacement, mouse frontal cortex membranes; details: 5 nM [3H]ketanserin
[10] = tested on: c-fos, egr-1, egr-2; test: Immediate early gene expression in somatosensory cortex, 5-HT2AR-KO mice; type: in vivo, mouse; details: 5 mg/kg, 60 min, 5-HT2AR-KO littermates
In short: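 Adult (10–20 weeks) 129S6/SvEv 5-HT2AR-KO mice, born to Htr2a± heterozygote breeders. Somatosensory cortex was taken 60 min after 5 mg/kg test compound or vehicle, and c-fos, egr-1 and egr-2 expression was measured alongside a housekeeping gene; n = 5.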

[11] = target: T1, 5-HT2AR; test: IP1 accumulation in vitro; type: cell-based; details: single concentration, 30 min at 37 °C
[12] = target: T1, 5-HT2AR; type: binding; remark: listed apart in the source
[13] = tested on: c-fos, egr-1, egr-2; test: Immediate early gene expression in somatosensory cortex, wild-type mice; type: in vivo, mouse; details: 5 mg/kg, 60 min, wild-type 129S6/SvEv

T1 sequence (P28223 whole entry): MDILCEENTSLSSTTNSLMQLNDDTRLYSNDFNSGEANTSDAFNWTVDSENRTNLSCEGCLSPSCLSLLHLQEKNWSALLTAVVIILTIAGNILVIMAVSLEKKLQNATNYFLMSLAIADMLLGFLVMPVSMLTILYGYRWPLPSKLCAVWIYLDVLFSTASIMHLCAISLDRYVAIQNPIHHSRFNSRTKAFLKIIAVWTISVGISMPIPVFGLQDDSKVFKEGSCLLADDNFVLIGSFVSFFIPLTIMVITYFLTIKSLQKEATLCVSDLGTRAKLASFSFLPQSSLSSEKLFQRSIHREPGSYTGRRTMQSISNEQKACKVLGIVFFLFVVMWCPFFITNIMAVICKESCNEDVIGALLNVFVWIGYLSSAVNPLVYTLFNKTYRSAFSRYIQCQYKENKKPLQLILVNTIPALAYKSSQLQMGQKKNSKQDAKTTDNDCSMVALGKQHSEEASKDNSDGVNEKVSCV

6-chloro-2,3-dihydro-5-methyl-N-[6-[(2-methyl-3-pyridinyl)oxy]-3-pyridinyl]-1H-indole-1-carboxyamide dihydrochloride [SB-242084]
effect of antagonist pretreatment on HTR in mice administered 1-NP or 2-NP [1]: did not significantly affect HTR

c1ccc2c(N3CCNCC3)cccc2c1 [1-NP, 1-(naphthalen-1-yl)piperazine]
HTR counts vs vehicle [1]: Neither isoquipazine nor 1-NP produced changes in HTR counts
HTR dose-response ([1]; i.p.): apparent suppression of HTR counts at all tested doses
Ki [2]: 0.1 µM

c1ccc2cc(N3CCNCC3)ccc2c1 [2-NP, 1-(naphthalen-2-yl)piperazine]
HTR vs vehicle in 5-HT2AR-KO mice [3]: did not differ
HTR counts vs vehicle [1]: increase in HTR that differed statistically from vehicle
ED50 ([1]; Mus musculus, ip, read-out: ED50 (HTR)): 0.42 ± 0.2 mg/kg
HTR dose-response ([1]; i.p.): dose-dependent
Ki [2]: 0.724 µM
EC50 [4]: 0.15 µM
Emax [4]: 48.9%
generalization for the DOM stimulus [5]: full generalization

N[C@@H](Cc1c[nH]c2ccc(O)cc12)C(=O)O [5-HTP, 5-hydroxytryptophan]
GI effect [6]: produced diarrhea

COc1cccc([C@H](O)C2CCN(CCc3ccc(F)cc3)CC2)c1OC [M100907, (R)-(+)-α-(2,3-dimethoxyphenyl)-1-[2-(4-fluorophenyl)ethyl]-4-pipidinemethanol]
effect on quipazine-induced IP1 accumulation in vivo ([7]; M100907 0.1 mg/kg with quipazine 5 mg/kg): successfully blocked

COc1ccccc1N1CCN(CCN(C(=O)C2CCCCC2)c2ccccn2)CC1.O=C(O)/C=C\C(=O)O [WAY100635, N-[2-[4-(2-methoxyphenyl)-1-piperazinyl]ethyl]-N-2-pyridinylcyclohexanecarboxamide maleate]
effect of antagonist pretreatment on HTR in mice administered 1-NP or 2-NP [1]: did not significantly affect HTR

c1ccc2c(N3CCNCC3)nccc2c1 [isoquipazine, 1-(piperazin-1-yl)isoquinoline]
HTR counts vs vehicle [1]: Neither isoquipazine nor 1-NP produced changes in HTR counts
Ki [2]: 3.8 µM
IC50 [4]: 24.7 µM

Cc1nccn1CC1CCc2c(c3ccccc3n2C)C1=O (stereo not drawn) [ondansetron, 1,2,3,9-tetrahydro-9-methyl-3-[(2-methyl-1H-imidazol-1-yl)methyl]-4H-carbazol-4-one]
effect on quipazine-induced feces count increase ([8]; ondansetron 1 mg/kg with quipazine 5 mg/kg, 30 min following cotreatment): successfully reduced

c1ccc2nc(N3CCNCC3)ccc2c1 [quipazine, 2-(piperazin-1-yl)quinoline]
pKi [9]: 5.601 ± 0.16
changes in c-fos, egr-1 and egr-2 expression [10]: not observed
HTR vs vehicle in 5-HT2AR-KO mice [3]: did not differ
effect on HTR counts ([1]; different doses, i.p., 90 min recording): robust and long-lasting increase on HTR counts
duration of HTR increase ([1]; highest doses evaluated): over 90 min
time of peak of HTR increase post injection ([1]; i.p.): ≤ 30 min
Ki [2]: 20 µM
effect on feces count ([8]; quipazine 5 mg/kg, first 30 min): feces count increase
EC50 [4]: 7.26 µM
Emax [4]: 44.3%
IP1 accumulation (in words) [11]: robust increase of IP1 accumulation
Ki [12]: 5.13 µM
IP1 accumulation in frontal cortex vs vehicle ([7]; 5 mg/kg, LiCl 200 mg/kg pretreatment, 60 min): greater accumulation of IP1
cortical expression of c-fos, egr-1 and egr-2 [13]: exhibited changes in the cortical expression of c-fos, egr-1, and egr-2
